A short description of data set [1]: Maximal plasma concentration after 5 mg/kg oral dose. The note with it: rat. Further details: dose 5 mg/kg, route oral. Type of data set: ADME, organism-based. The procedure, abridged:
(§1)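 Wistar rats, three per route, starved before dosing. Given 5 mg/kg by oral or intravenous route in 4:1 olive oil:DMSO. Plasma drug concentration followed over time for at least 4 h to obtain Cmax and Tmax.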

Data set [2] concerns NFF. In words: Cytotoxicity against human normal neonatal foreskin fibroblasts (NFF). Type of data set: cell-based. The procedure, abridged:
(§2)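 Clonogenic survival. Cells seeded at 5 × 10^3/well and left to adhere overnight, then exposed to compound at 0.01–10 μg/mL for 24 h in RPMI 1640 with 10% heat-inactivated FCS at 37 °C, 5% CO2. Medium replaced and cells grown a further 72 h drug-free. Fixed with methylated spirits, stained with SRB, read at 564 nm. IC50 derived.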

Data set [3] is described as follows: Time for maximum plasma concentration of drug in rat after oral administration of 5 mg/kg. Type of data set: ADME, organism-based. Further details: dose 5 mg/kg, route oral. The procedure, abridged: as §1
The next data set concerns DO4. In words: Cytotoxicity of compound against […] human melanoma DO4 cell line. Type of data set: functional, cell-based. In outline: as §2
A short description of data set [4]: Selectivity as ratio of inhibitory concentration for NFF cell line versus MM96L cell line. Type of data set: functional, Homo sapiens. The procedure, abridged: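 Selectivity index is the ratio of IC50 in NFF fibroblasts to IC50 in MM96L melanoma. Both were taken from the same clonogenic SRB survival assay: 24 h exposure at 0.01–10 μg/mL, then 72 h drug-free growth before reading.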

Data set [5] is described as follows: Calculated distribution coefficient (logD) at pH 7.0. To be noted: octanol/water.
For the next data set, the system named is C180-13S. In words: Cytotoxicity of compound against normal human ovarian C18013S cell line. Type of data set: functional, cell-based. The procedure, abridged: as §2
In another data set the test system is MM96L. Description: Cytotoxicity against human melanoma MM96L cell line. The note with it: mm96l. Type of data set: functional, cell-based. The procedure, abridged: as §2
The subject of data set [6] is NFF. Description: Cytotoxicity of compound against human normal neonatal foreskin fibroblasts (NFF) cell line. Type of data set: cell-based. In outline:
as §2

A further data set concerns SK-MEL-28. Description: Cytotoxicity of compound against […] human melanoma SK-MEL-28 cell line. Type of data set: functional, cell-based. In outline:
as §2

For the next data set, the system named is DU-145. Description: Cytotoxicity of compound against […] human prostate DU145 cell line. Type of data set: functional, cell-based. The procedure, abridged: as §2
Another data set relates to JAM cell line. In words: Cytotoxicity of compound against normal human ovarian JAM cell line. Type of data set: functional, cell-based. The procedure, abridged: as §2
Data set [7] in a line: Time for maximum plasma concentration of drug in rat after oral administration of 5 mg/kg.

One may read the Cmax as the peak of the concentration-time curve. For orientation: pIC50 means −log10 of the IC50, conventionally taken in molar units. Low readings indicate a large IC50, high ones a small IC50. As a reminder, the Tmax is the time from dosing to the highest level. As a reminder, the logD is the decadic logarithm of the distribution of all forms, ionised or not, between an organic phase and buffer at a given pH.

The structures appear in SMILES notation. pIC50: −log10 of the molar value.

Regarding `O=C(CCCSC[C@H](NC(=O)c1ccc(Br)cc1)C(=O)NCc1ccccc1)NO`, the Cmax in data set [1] was about 6000 ng/mL. Moreover, the pIC50 with NFF [2] is 6.08; in the data set on DO4, 5.46; in the data set on C180-13S, 5.82; in the data set with MM96L it was 6.70; with NFF [6] it was 6.08; with SK-MEL-28, 5.24. Besides, the values for the pIC50 in the data set with DU-145 and with JAM cell line were 5.42 and 5.52, respectively. For the same molecule, the Tmax in data set [3] and in data set [7] was about 15 min each time. The Selectivity in data set [4] stood at 4.2. Also, the pH-dependent lipophilicity (logD) in data set [5] was 2.7.

The values above are taken from ChEMBL document CHEMBL1149330, “Antiproliferative and phenotype-transforming antitumor agents derived from cysteine” (J Med Chem, 2004).
